Experiment [1] deals with T1, Lysine-specific demethylase 4D (Homo sapiens) (UniProt Q6B0I6).
T1 sequence (whole entry): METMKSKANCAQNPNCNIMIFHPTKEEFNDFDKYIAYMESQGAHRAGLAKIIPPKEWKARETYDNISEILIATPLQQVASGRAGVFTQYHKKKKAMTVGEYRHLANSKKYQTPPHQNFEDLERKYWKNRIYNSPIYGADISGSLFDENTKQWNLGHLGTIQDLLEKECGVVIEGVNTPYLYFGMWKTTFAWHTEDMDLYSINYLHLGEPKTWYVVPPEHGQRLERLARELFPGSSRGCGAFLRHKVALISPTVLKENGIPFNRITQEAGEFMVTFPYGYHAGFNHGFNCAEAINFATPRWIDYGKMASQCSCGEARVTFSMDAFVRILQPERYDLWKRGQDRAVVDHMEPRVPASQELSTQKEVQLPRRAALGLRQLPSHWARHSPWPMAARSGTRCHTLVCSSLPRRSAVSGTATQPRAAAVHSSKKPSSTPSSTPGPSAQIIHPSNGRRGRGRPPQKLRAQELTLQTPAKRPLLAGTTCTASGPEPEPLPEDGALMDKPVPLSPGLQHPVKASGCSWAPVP
Description: Binding affinity to N-terminal His-6-tagged human KDM4D catalytic domain (1 to 342 residues) assessed as change in entropy by isothermal titration calorimetry analysis. The method in brief: (§1)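 Human KDM4D catalytic domain (residues 1–342) expressed with N-terminal His6-tag, purified by metal affinity chromatography; tag removed by TEV protease for affinity tests, then size-exclusion. Protein concentration measured by A280. ITC at 20 °C in 10 mM HEPES pH 7.5, 0.5 M NaCl, 5% glycerol, 1 mM TCEP. Ligands diluted from DMSO stocks to 0.4–1% final DMSO, with protein DMSO-matched. Ligand titrated into protein in the cell in 13 or 19 injections of 2–3 μL, 180 s spacing, 5 s filter. Two or three runs per ligand. Thermodynamic parameters obtained by baseline adjustment, peak integration, heat normalization per mole of ligand, and fitting.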
(ITC needs no label: the signal is the heat of the interaction.)

For experiment [2], the target named is T1, Lysine-specific demethylase 4D (Homo sapiens). Description: Binding affinity to N-terminal His-6-tagged human KDM4D catalytic domain (1 to 342 residues) assessed as change in enthalpy by isothermal titration calorimetry analysis. A digest of the protocol: as §1
Experiment [3] has as its target T2, Lysine-specific demethylase 4D (Homo sapiens, UniProt Q6B0I6).
T2 sequence (Q6B0I6 whole entry): T1 sequence (whole entry)
The experiment can be described thus: Binding affinity to N-terminal His-6-tagged human KDM4D catalytic domain (1 to 342 residues) assessed as dissociation constant by isothermal titration calorimetry analysis. The method in brief:
as §1

Experiment [4] addresses T1, Lysine-specific demethylase 4D (Homo sapiens). The experiment can be described thus: Binding affinity to N-terminal His-6-tagged human KDM4D catalytic domain (1 to 342 residues) assessed as change in gibbs free energy by isothermal titration calorimetry analysis. A digest of the protocol:
as §1

A word on the Kd: it is the concentration at which binding is half-saturated. `NNC(=O)[C@H](NC(=O)CCCCc1ccccc1)c1nnn[nH]1`: the -TdeltaS in experiment [1] is -12.9 kcal/mol. The deltaH in experiment [2] stood at 8.5 kcal/mol. In addition, the Kd in experiment [3] was determined as 509 µM. Besides, the deltaG in experiment [4] is -4.42 kcal/mol.
The like results for `CS(=O)(=O)NCCNc1cc(C(=O)O)ccn1` were, in that order, -1.35 kcal/mol, -4.6 kcal/mol, 35.5 µM and -5.97 kcal/mol.
The like results for `O=C(NO)c1cc(-c2nnn[nH]2)ccn1` were, in that order, -13.7 kcal/mol, 5.3 kcal/mol, 0.55 µM and -8.4 kcal/mol.
The like results for `O=C(O)c1ccnc(NCCCO)c1` were, in that order, -4.05 kcal/mol, -1.65 kcal/mol, 55.9 µM and -5.7 kcal/mol.

Source of the values: ChEMBL document CHEMBL5614377, “Structure-based mapping of the histone-binding pocket of KDM4D using functionalized tetrazole and pyridine core compounds” (Eur J Med Chem, 2024).
